In ChEMBL document CHEMBL1806484, “Design, synthesis and biological evaluation of tyrosine-based hydroxamic acid analogs as novel histone deacetylases (HDACs) inhibitors” (Bioorg Med Chem, 2011) one finds IC50 data, which are given here for 13 compounds.

Experiment [1] concerns the target T1, Histone deacetylase 8 (Homo sapiens, UniProt Q9BY41).
T1 sequence (Q9BY41 whole entry): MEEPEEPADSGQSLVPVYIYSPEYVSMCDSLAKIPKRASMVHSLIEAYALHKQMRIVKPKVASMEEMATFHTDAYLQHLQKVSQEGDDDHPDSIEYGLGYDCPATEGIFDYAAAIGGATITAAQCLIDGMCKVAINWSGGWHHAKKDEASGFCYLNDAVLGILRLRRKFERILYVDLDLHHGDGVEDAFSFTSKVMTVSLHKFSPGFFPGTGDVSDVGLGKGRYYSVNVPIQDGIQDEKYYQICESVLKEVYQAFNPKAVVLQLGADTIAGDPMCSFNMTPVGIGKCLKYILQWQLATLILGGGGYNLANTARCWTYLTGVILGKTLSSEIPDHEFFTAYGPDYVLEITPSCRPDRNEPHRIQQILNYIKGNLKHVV
Nature of the experiment: Inhibition of HDAC8 using fluorogenic Boc-Lys (acetyl)-AMC as substrate after 30 mins by fluorescence assay. An outline of the steps: (§1)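 Enzyme (HeLa nuclear extract or HDAC8, the latter expressed and purified in-house) preincubated 5 min with graded compound concentrations. Substrate added and run for 30 min at 37 °C, then stopped with a trypsin/TSA developer for 20 min at 37 °C. Fluorescence read at ex 390/em 460 nm. Inhibition was taken relative to control wells, IC50 by regression. Mean ± SD of ≥3 determinations.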

The subject of experiment [2] is MDA-MB-231. Nature of the experiment: Antiproliferative activity against human MDA-MB-231 cells after 48 hrs by MTT assay. The following applies: MDA-MB-231, 48 h. The experiment is classed as functional, cell-based.
The test system of experiment [3] is A549. Description: Antiproliferative activity against human A549 cells after 48 hrs by MTT assay. The experiment is classed as functional, cell-based. The note with it: A549, 48 h.
The subject of experiment [4] is HCT-116. Nature of the experiment: Antiproliferative activity against human HCT116 cells after 48 hrs by MTT assay. The experiment is classed as functional, cell-based. The following applies: HCT-116, 48 h. (In general: Formazan colour is commonly taken as a measure of viable cells.)
Experiment [5] addresses Histone deacetylase. Nature of the experiment: Inhibition of HDAC in human HeLa cell nuclear extract using fluorogenic Boc-Lys (acetyl)-AMC as substrate after 30 mins fluorescence assay. Type of experiment: protein assay. The method, boiled down: as §1

`O=C(COc1ccc(C[C@H](NC(=O)CCc2ccccc2)C(=O)Nc2ccccc2)cc1)NO`: the IC50 – broadly, the concentration needed to halve the response being measured – in experiment [1] was found to be 0.151 µM.
On the same count and under the same terms, next, `CC(C)(C)OC(=O)N[C@@H](Cc1ccc(OCC(=O)NO)cc1)C(=O)Nc1ccccc1`: 0.227 µM; `N[C@@H](Cc1ccc(OCC(=O)NO)cc1)C(=O)Nc1ccccc1`: 0.467 µM; `O=C(COc1ccc(C[C@H](NC(=O)OCc2ccccc2)C(=O)Nc2ccccc2)cc1)NO`: 0.197 µM.
Still for that read-out and setting: next, `COc1ccc(NC(=O)[C@H](Cc2ccc(OCC(=O)NO)cc2)NC(=O)OCc2ccccc2)cc1`: 0.12 µM; `O=C(COc1ccc(C[C@H](NC(=O)OCc2ccccc2)C(=O)Nc2cccc(Cl)c2)cc1)NO`: 0.213 µM.
As for `COc1ccc(NC(=O)[C@H](Cc2ccc(OCC(=O)NO)cc2)NC(=O)c2ccccc2)cc1`, the IC50 was found to be 0.087 µM in experiment [1]; 2.98 µM in experiment [2]; 24 µM in experiment [3]; 1.53 µM in experiment [4]; 0.358 µM in experiment [5].
The matching figures for `COc1ccc(NC(=O)[C@H](Cc2ccc(OCC(=O)NO)cc2)NC(=O)Cc2ccccc2)cc1`: 0.063 µM, 22.3 µM, greater than 100 µM, greater than 100 µM and 1.23 µM.
The matching figures for `COc1ccc(NC(=O)[C@H](Cc2ccc(OCC(=O)NO)cc2)NC(=O)CCc2ccccc2)cc1`: 0.09 µM, 6.59 µM, 54.6 µM, 6.24 µM and 0.889 µM.
The matching figures for `COc1ccc(NC(=O)[C@H](Cc2ccc(OCC(=O)NO)cc2)NC(=O)CCCc2ccccc2)cc1`: 0.086 µM, 14.3 µM, 97.2 µM, 57.3 µM and 1.32 µM.
Consider `COc1ccc(NC(=O)[C@H](Cc2ccc(OCC(=O)NO)cc2)NCc2ccccc2)cc1`, for which the IC50 in experiment [1] turned out to be 1.18 µM.
With `COc1ccc(NC(=O)[C@H](Cc2ccc(OCC(=O)NO)cc2)NCCc2ccccc2)cc1`, in experiment [1], the midpoint of inhibition, the IC50, lay at 0.66 µM.
`COc1ccc(NC(=O)[C@H](Cc2ccc(OCC(=O)NO)cc2)NCCCc2ccccc2)cc1` returned an IC50 in experiment [1] of 0.922 µM.
